Data taken from ChEMBL document CHEMBL4689842, “EUbOPEN Chemogenomics Library wave 1” (2021).

Legend:
Format in all cases: toxicity, cell-based
U2OS = assay: Incucyte cell viability with U2OS; settings: human, 10 µM, compound concentration 10 uM; also: filed as whole numbers so only -1 and 0 and 1 occur
Fibroblast [1] = assay: Incucyte cell viability with human fibroblast; settings: 10 µM, compound concentration 10 uM; also: filed as whole numbers so only -1 and 0 and 1 occur
Fibroblast [2] = assay: Multiplex assay against human fibroblast
How it was run: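 At seeding, live cells were stained with Hoechst33342, BioTracker Green Microtubule Cytoskeleton Dye, MitoTracker Red and Annexin V Alexa Fluor 680. After compound addition they were imaged on a CQ1 microscope at 37°C and 5% CO2, and CellPathfinder machine-learning gating sorted them into Hoechst high-intensity objects or normal cells, with normal cells further split into healthy, pyknosed or fragmented nuclei and pyknosed cells into mitotic or apoptotic. Tubulin, mitochondrial-mass and membrane-permeability phenotypes are given as per cents of cells with healthy nuclei.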

HEK-293T = assay: Incucyte cell viability with HEK293T; settings: human, 10 µM, compound concentration 10 uM; also: filed as whole numbers so only -1 and 0 and 1 occur
[3] = 0 h, replicate number 1, timepoint 0 hours
[4] = 12 h, replicate number 1, timepoint 12 hours
[5] = 18 h, replicate number 1, timepoint 18 hours
[6] = 24 h, replicate number 1, timepoint 24 hours
[7] = 12 h, 1 µM, compound concentration 1 uM, replicate 1
[8] = 12 h, 1 µM, compound concentration 1 uM, replicate 2
[9] = 12 h, 10 µM, compound concentration 10 uM, replicate 1
[10] = 12 h, 10 µM, compound concentration 10 uM, replicate 2
[11] = 24 h, 1 µM, compound concentration 1 uM, replicate 1
[12] = 24 h, 1 µM, compound concentration 1 uM, replicate 2
[13] = 24 h, 10 µM, compound concentration 10 uM, replicate 1
[14] = 24 h, 10 µM, compound concentration 10 uM, replicate 2
[15] = 48 h, 1 µM, compound concentration 1 uM, replicate 1
[16] = 48 h, 1 µM, compound concentration 1 uM, replicate 2
[17] = 48 h, 10 µM, compound concentration 10 uM, replicate 1
[18] = 48 h, 10 µM, compound concentration 10 uM, replicate 2

CN1C(=O)[C@@H](NC(=O)c2cc3ccccc3[nH]2)N=C(c2ccccc2)c2ccccc21 [DEVAZEPIDE]
Growth Rate (U2OS; [3]): 0 | Growth Rate (U2OS; 6 h, replicate number 1, timepoint 6 hours): 1 | Growth Rate (U2OS; [4]): 1 | Growth Rate (U2OS; [5]): 1 | Growth Rate (U2OS; 18 h, replicate number 2, timepoint 18 hours): 0 | Growth Rate (U2OS; [6]): 1 | Growth Rate (U2OS; 24 h, replicate number 2, timepoint 24 hours): 0 | Growth Rate (Fibroblast [1]; [3]): 0 | Growth Rate (Fibroblast [1]; [5]): 1 | Growth Rate (Fibroblast [1]; [6]): 1 | Population Apoptotic (%) (Fibroblast [2]; [7]): 72% | Population Fragmented Nuclei (%) (Fibroblast [2]; [7]): 21% | Population Healthy Nuclei (%) (Fibroblast [2]; [7]): 36% | Population Hoechst High Intensity Objects (%) (Fibroblast [2]; [7]): 13% | Population Membrane Permeable-Phenotype (%) (Fibroblast [2]; [7]): 34% | Population Mitochondria Different-Phenotype (%) (Fibroblast [2]; [7]): 3% | Population Mitotic Cells (%) (Fibroblast [2]; [7]): 27% | Population Normal (%) (Fibroblast [2]; [7]): 87% | Population Pyknosed Nuclei (%) (Fibroblast [2]; [7]): 41% | Population Tubulin-Different-Phenotype (%) (Fibroblast [2]; [7]): 56% | Total Cell Count (Fibroblast [2]; [7]): 100 | Population Apoptotic (%) (Fibroblast [2]; [8]): 33% | Population Fragmented Nuclei (%) (Fibroblast [2]; [8]): 4% | Population Healthy Nuclei (%) (Fibroblast [2]; [8]): 85% | Population Hoechst High Intensity Objects (%) (Fibroblast [2]; [8]): 5% | Population Membrane Permeable-Phenotype (%) (Fibroblast [2]; [8]): 9% | Population Mitochondria Different-Phenotype (%) (Fibroblast [2]; [8]): 23% | Population Mitotic Cells (%) (Fibroblast [2]; [8]): 66% | Population Normal (%) (Fibroblast [2]; [8]): 94% | Population Pyknosed Nuclei (%) (Fibroblast [2]; [8]): 9% | Population Tubulin-Different-Phenotype (%) (Fibroblast [2]; [8]): 10% | Total Cell Count (Fibroblast [2]; [8]): 68 | Population Apoptotic (%) (Fibroblast [2]; [9]): 67% | Population Fragmented Nuclei (%) (Fibroblast [2]; [9]): 18% | Population Healthy Nuclei (%) (Fibroblast [2]; [9]): 48% | Population Hoechst High Intensity Objects (%) (Fibroblast [2]; [9]): 16% | Population Membrane Permeable-Phenotype (%) (Fibroblast [2]; [9]): 42% | Population Mitochondria Different-Phenotype (%) (Fibroblast [2]; [9]): 15% | Population Mitotic Cells (%) (Fibroblast [2]; [9]): 32% | Population Normal (%) (Fibroblast [2]; [9]): 83% | Population Pyknosed Nuclei (%) (Fibroblast [2]; [9]): 33% | Population Tubulin-Different-Phenotype (%) (Fibroblast [2]; [9]): 68% | Total Cell Count (Fibroblast [2]; [9]): 112 | Population Apoptotic (%) (Fibroblast [2]; [10]): 33% | Population Fragmented Nuclei (%) (Fibroblast [2]; [10]): 20% | Population Healthy Nuclei (%) (Fibroblast [2]; [10]): 75% | Population Hoechst High Intensity Objects (%) (Fibroblast [2]; [10]): 7% | Population Membrane Permeable-Phenotype (%) (Fibroblast [2]; [10]): 37% | Population Mitochondria Different-Phenotype (%) (Fibroblast [2]; [10]): 48% | Population Mitotic Cells (%) (Fibroblast [2]; [10]): 66% | Population Normal (%) (Fibroblast [2]; [10]): 92% | Population Pyknosed Nuclei (%) (Fibroblast [2]; [10]): 5% | Population Tubulin-Different-Phenotype (%) (Fibroblast [2]; [10]): 66% | Total Cell Count (Fibroblast [2]; [10]): 65 | Population Apoptotic (%) (Fibroblast [2]; [11]): 44% | Population Fragmented Nuclei (%) (Fibroblast [2]; [11]): 25% | Population Healthy Nuclei (%) (Fibroblast [2]; [11]): 46% | Population Hoechst High Intensity Objects (%) (Fibroblast [2]; [11]): 13% | Population Membrane Permeable-Phenotype (%) (Fibroblast [2]; [11]): 21% | Population Mitochondria Different-Phenotype (%) (Fibroblast [2]; [11]): 14% | Population Mitotic Cells (%) (Fibroblast [2]; [11]): 56% | Population Normal (%) (Fibroblast [2]; [11]): 86% | Population Pyknosed Nuclei (%) (Fibroblast [2]; [11]): 27% | Population Tubulin-Different-Phenotype (%) (Fibroblast [2]; [11]): 73% | Total Cell Count (Fibroblast [2]; [11]): 104 | Population Apoptotic (%) (Fibroblast [2]; [12]): 37% | Population Fragmented Nuclei (%) (Fibroblast [2]; [12]): 7% | Population Healthy Nuclei (%) (Fibroblast [2]; [12]): 82% | Population Hoechst High Intensity Objects (%) (Fibroblast [2]; [12]): 1% | Population Membrane Permeable-Phenotype (%) (Fibroblast [2]; [12]): 3% | Population Mitochondria Different-Phenotype (%) (Fibroblast [2]; [12]): 10% | Population Mitotic Cells (%) (Fibroblast [2]; [12]): 62% | Population Normal (%) (Fibroblast [2]; [12]): 98% | Population Pyknosed Nuclei (%) (Fibroblast [2]; [12]): 10% | Population Tubulin-Different-Phenotype (%) (Fibroblast [2]; [12]): 6% | Total Cell Count (Fibroblast [2]; [12]): 79 | Population Apoptotic (%) (Fibroblast [2]; [13]): 43% | Population Healthy Nuclei (%) (Fibroblast [2]; [13]): 54% | Population Hoechst High Intensity Objects (%) (Fibroblast [2]; [13]): 12% | Population Membrane Permeable-Phenotype (%) (Fibroblast [2]; [13]): 34% | Population Mitochondria Different-Phenotype (%) (Fibroblast [2]; [13]): 9% | Population Mitotic Cells (%) (Fibroblast [2]; [13]): 56% | Population Normal (%) (Fibroblast [2]; [13]): 87% | Population Pyknosed Nuclei (%) (Fibroblast [2]; [13]): 16% | Population Tubulin-Different-Phenotype (%) (Fibroblast [2]; [13]): 55% | Total Cell Count (Fibroblast [2]; [13]): 108 | Population Apoptotic (%) (Fibroblast [2]; [14]): 92% | Population Fragmented Nuclei (%) (Fibroblast [2]; [14]): 28% | Population Healthy Nuclei (%) (Fibroblast [2]; [14]): 49% | Population Hoechst High Intensity Objects (%) (Fibroblast [2]; [14]): 7% | Population Membrane Permeable-Phenotype (%) (Fibroblast [2]; [14]): 19% | Population Mitochondria Different-Phenotype (%) (Fibroblast [2]; [14]): 45% | Population Mitotic Cells (%) (Fibroblast [2]; [14]): 7% | Population Normal (%) (Fibroblast [2]; [14]): 92% | Population Pyknosed Nuclei (%) (Fibroblast [2]; [14]): 22% | Population Tubulin-Different-Phenotype (%) (Fibroblast [2]; [14]): 51% | Total Cell Count (Fibroblast [2]; [14]): 68 | Population Apoptotic (%) (Fibroblast [2]; [15]): 53% | Population Fragmented Nuclei (%) (Fibroblast [2]; [15]): 35% | Population Healthy Nuclei (%) (Fibroblast [2]; [15]): 46% | Population Hoechst High Intensity Objects (%) (Fibroblast [2]; [15]): 22% | Population Membrane Permeable-Phenotype (%) (Fibroblast [2]; [15]): 36% | Population Mitochondria Different-Phenotype (%) (Fibroblast [2]; [15]): 18% | Population Mitotic Cells (%) (Fibroblast [2]; [15]): 46% | Population Normal (%) (Fibroblast [2]; [15]): 77% | Population Pyknosed Nuclei (%) (Fibroblast [2]; [15]): 18% | Population Tubulin-Different-Phenotype (%) (Fibroblast [2]; [15]): 66% | Total Cell Count (Fibroblast [2]; [15]): 92 | Population Apoptotic (%) (Fibroblast [2]; [16]): 0% | Population Fragmented Nuclei (%) (Fibroblast [2]; [16]): 19% | Population Healthy Nuclei (%) (Fibroblast [2]; [16]): 79% | Population Hoechst High Intensity Objects (%) (Fibroblast [2]; [16]): 7% | Population Membrane Permeable-Phenotype (%) (Fibroblast [2]; [16]): 14% | Population Mitochondria Different-Phenotype (%) (Fibroblast [2]; [16]): 3% | Population Mitotic Cells (%) (Fibroblast [2]; [16]): 100% | Population Normal (%) (Fibroblast [2]; [16]): 92% | Population Pyknosed Nuclei (%) (Fibroblast [2]; [16]): 0% | Population Tubulin-Different-Phenotype (%) (Fibroblast [2]; [16]): 54% | Total Cell Count (Fibroblast [2]; [16]): 127 | Population Apoptotic (%) (Fibroblast [2]; [17]): 66% | Population Fragmented Nuclei (%) (Fibroblast [2]; [17]): 44% | Population Healthy Nuclei (%) (Fibroblast [2]; [17]): 42% | Population Hoechst High Intensity Objects (%) (Fibroblast [2]; [17]): 12% | Population Membrane Permeable-Phenotype (%) (Fibroblast [2]; [17]): 22% | Population Mitochondria Different-Phenotype (%) (Fibroblast [2]; [17]): 12% | Population Mitotic Cells (%) (Fibroblast [2]; [17]): 33% | Population Normal (%) (Fibroblast [2]; [17]): 87% | Population Pyknosed Nuclei (%) (Fibroblast [2]; [17]): 12% | Population Tubulin-Different-Phenotype (%) (Fibroblast [2]; [17]): 57% | Total Cell Count (Fibroblast [2]; [17]): 107 | Population Apoptotic (%) (Fibroblast [2]; [18]): 100% | Population Fragmented Nuclei (%) (Fibroblast [2]; [18]): 37% | Population Healthy Nuclei (%) (Fibroblast [2]; [18]): 61% | Population Hoechst High Intensity Objects (%) (Fibroblast [2]; [18]): 8% | Population Membrane Permeable-Phenotype (%) (Fibroblast [2]; [18]): 29% | Population Mitochondria Different-Phenotype (%) (Fibroblast [2]; [18]): 11% | Population Mitotic Cells (%) (Fibroblast [2]; [18]): 0% | Population Normal (%) (Fibroblast [2]; [18]): 91% | Population Pyknosed Nuclei (%) (Fibroblast [2]; [18]): 1% | Population Tubulin-Different-Phenotype (%) (Fibroblast [2]; [18]): 61% | Total Cell Count (Fibroblast [2]; [18]): 96 | Growth Rate (HEK-293T; [3]): 0 | Growth Rate (HEK-293T; 6 h, replicate number 2, timepoint 6 hours): 1 | Growth Rate (HEK-293T; [4]): 1 | Growth Rate (HEK-293T; 12 h, replicate number 2, timepoint 12 hours): 0 | Growth Rate (HEK-293T; [5]): 0 | Growth Rate (HEK-293T; [6]): 0
